ChEMBL document CHEMBL1125285, “Gastrin releasing peptide antagonists with improved potency and stability” (J Med Chem, 1991)
Non-standard residues stand in square brackets, D forms with d. Residues, ends and D or L forms follow the SMILES beside them. *: point of attachment. NHCH(iBu)2 = CC(C)CC(CC(C)C)N*; X1 = CC(C)CCOC[C@H](CC(C)C)N*; X11 = CCCCC[C@@H](CC(C)C)N*; Leu(ol) = CC(C)C[C@H](N)CO; X10 = CCCOC[C@H](CC(C)C)N*; X4 = CCCCCC[C@H](CC(C)C)N*; X12 = CCCC[C@H](CC(C)C)N*; X8 = CCCC[C@@H](CC(C)C)N*; X5 = CCOC[C@H](CC(C)C)N*; X9 = CCC[C@@H](CC(C)C)N*; X3 = COC[C@H](CC(C)C)N*; X6 = CCC[C@H](CC(C)C)N*; X2 = CCCCC(CCCC)N*

What was measured:
[1] = molecular target: Gastrin-releasing peptide receptor (Mus musculus, UniProt P21729); experiment: Inhibition against Swiss 3T3 murine fibroblast cells.; type: functional, cell-based
Gastrin-releasing peptide receptor, sequence (P21729 whole entry): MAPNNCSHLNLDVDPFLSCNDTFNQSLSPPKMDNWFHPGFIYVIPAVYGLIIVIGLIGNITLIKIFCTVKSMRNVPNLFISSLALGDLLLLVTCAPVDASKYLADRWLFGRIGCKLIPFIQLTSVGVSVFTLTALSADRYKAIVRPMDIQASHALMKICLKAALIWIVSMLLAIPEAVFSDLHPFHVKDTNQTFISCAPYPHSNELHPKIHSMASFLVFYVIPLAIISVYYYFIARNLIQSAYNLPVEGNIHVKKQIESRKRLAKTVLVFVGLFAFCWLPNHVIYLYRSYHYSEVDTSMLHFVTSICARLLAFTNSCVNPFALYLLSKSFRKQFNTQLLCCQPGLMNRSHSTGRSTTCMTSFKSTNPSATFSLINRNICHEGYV
How it was run: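 Competitive binding on confluent Swiss 3T3 monolayers grown in DMEM with 10% FBS and 2 mM glutamine. [3H-Phe15]GRP-15-27 amide used at 2 nM final, at 15 °C for 1–2 h. Nonspecific binding defined with excess unlabeled GRP. Run in triplicate in at least two trials; mean IC50 reported.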

[2] = Compound was evaluated for mitogenic stimulation against Swiss 3T3 murine fibroblast cells.; type: functional, cell-based, Mus musculus
How it was run: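 Confluent Swiss 3T3 monolayers held in serum-free DMEM for 48 h, then peptide and 23 nM [3H]thymidine added. After 48 h more, cells detached with trypsin/5 mM EDTA and filter-harvested to measure [3H]thymidine uptake. EC50 is the mean of at least two independent experiments.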

Compound	IC50 [1] [nM]	EC50 [2] [nM]
CCOC[C@H](CC(C)C)NC(=O)[C@H](Cc1c[nH]cn1)NC(=O)[C@@H](C)NC(=O)[C@@H](NC(=O)[C@H](C)NC(=O)[C@H](Cc1c[nH]c2ccccc12)NC(=O)[C@H](Cc1c[nH]cn1)NC(C)=O)C(C)C	5	
CCOC[C@H](CC(C)C)NC(=O)[C@H](Cc1c[nH]cn1)NC(=O)[C@H](C)NC(=O)[C@@H](NC(=O)[C@H](C)NC(=O)[C@H](Cc1c[nH]c2ccccc12)NC(=O)[C@H](Cc1c[nH]cn1)NC(C)=O)C(C)C	410	
CSCC[C@H](NC(=O)[C@H](CC(C)C)NC(=O)[C@H](Cc1c[nH]cn1)NC(=O)[C@@H](C)NC(=O)[C@@H](NC(=O)[C@H](C)NC(=O)[C@H](Cc1c[nH]c2ccccc12)NC(=O)[C@H](Cc1c[nH]cn1)NC(C)=O)C(C)C)C(N)=O	3.2	0.2
CSCC[C@H](NC(=O)[C@H](CC(C)C)NC(=O)[C@H](Cc1c[nH]cn1)NC(=O)[C@H](C)NC(=O)[C@@H](NC(=O)[C@H](C)NC(=O)[C@H](Cc1c[nH]c2ccccc12)NC(=O)[C@H](Cc1c[nH]cn1)NC(C)=O)C(C)C)C(N)=O	180	20
CSCC[C@H](NC(=O)[C@H](CC(C)C)NC(=O)[C@H](Cc1c[nH]cn1)NC(=O)CNC(=O)[C@@H](NC(=O)[C@H](C)NC(=O)[C@H](Cc1c[nH]c2ccccc12)NC(=O)[C@H](Cc1c[nH]cn1)NC(=O)C(C)(C)C)C(C)C)C(N)=O	4.1	0.2
CC(=O)N[C@@H](Cc1c[nH]cn1)C(=O)N[C@@H](Cc1c[nH]c2ccccc12)C(=O)N[C@@H](C)C(=O)N[C@H](C(=O)NCC(=O)N[C@@H](Cc1c[nH]cn1)C(=O)N[C@H](COCCC(C)C)CC(C)C)C(C)C (Ac-HWAVGH-X1)	11	
CCCCC(CCCC)NC(=O)[C@H](Cc1cnc[nH]1)NC(=O)CNC(=O)[C@@H](NC(=O)[C@H](C)NC(=O)[C@H](Cc1c[nH]c2ccccc12)NC(=O)[C@H](Cc1cnc[nH]1)NC(C)=O)C(C)C (Ac-HWAVGH-X2)	3.3	
COC[C@H](CC(C)C)NC(=O)[C@H](Cc1c[nH]cn1)NC(=O)CNC(=O)[C@@H](NC(=O)[C@H](C)NC(=O)[C@H](Cc1c[nH]c2ccccc12)NC(=O)[C@H](Cc1c[nH]cn1)NC(C)=O)C(C)C (Ac-HWAVGH-X3)	8.3	
CCOC[C@H](CC(C)C)NC(=O)[C@H](Cc1c[nH]cn1)NC(=O)CNC(=O)[C@@H](NC(=O)[C@H](C)NC(=O)[C@H](Cc1c[nH]c2ccccc12)NC(=O)[C@H](Cc1c[nH]cn1)NC(C)=O)C(C)C (Ac-HWAVGH-X5)	6.2	
CCC[C@@H](CC(C)C)NC(=O)[C@H](Cc1c[nH]cn1)NC(=O)CNC(=O)[C@@H](NC(=O)[C@H](C)NC(=O)[C@H](Cc1c[nH]c2ccccc12)NC(=O)[C@H](Cc1c[nH]cn1)NC(C)=O)C(C)C (Ac-HWAVGH-X9)	4.9	
CCCOC[C@H](CC(C)C)NC(=O)[C@H](Cc1c[nH]cn1)NC(=O)CNC(=O)[C@@H](NC(=O)[C@H](C)NC(=O)[C@H](Cc1c[nH]c2ccccc12)NC(=O)[C@H](Cc1c[nH]cn1)NC(C)=O)C(C)C (Ac-HWAVGH-X10)	3.2	
CCCCC[C@@H](CC(C)C)NC(=O)[C@H](Cc1c[nH]cn1)NC(=O)CNC(=O)[C@@H](NC(=O)[C@H](C)NC(=O)[C@H](Cc1c[nH]c2ccccc12)NC(=O)[C@H](Cc1c[nH]cn1)NC(C)=O)C(C)C (Ac-HWAVGH-X11)	11	
CC(=O)N[C@@H](Cc1c[nH]cn1)C(=O)N[C@@H](Cc1c[nH]c2ccccc12)C(=O)N[C@@H](C)C(=O)N[C@H](C(=O)NCC(=O)N[C@@H](Cc1c[nH]cn1)C(=O)N[C@H](CO)CC(C)C)C(C)C (Ac-HWAVGH[Leu(ol)])	81	

These reach a lower IC50 [1]. Values come first.

IC50 [1] [nM]	Compound	EC50 [2] [nM]
1.8	CSCC[C@H](NC(=O)[C@H](CC(C)C)NC(=O)[C@H](Cc1c[nH]cn1)NC(=O)CNC(=O)[C@@H](NC(=O)[C@H](C)NC(=O)[C@H](Cc1c[nH]c2ccccc12)NC(=O)[C@H](Cc1c[nH]cn1)NC(C)=O)C(C)C)C(N)=O	0.2
2.8	CCCCCC[C@H](CC(C)C)NC(=O)[C@H](Cc1c[nH]cn1)NC(=O)CNC(=O)[C@@H](NC(=O)[C@H](C)NC(=O)[C@H](Cc1c[nH]c2ccccc12)NC(=O)[C@H](Cc1c[nH]cn1)NC(C)=O)C(C)C (Ac-HWAVGH-X4)	
2.6	CCC[C@H](CC(C)C)NC(=O)[C@H](Cc1cnc[nH]1)NC(=O)CNC(=O)[C@@H](NC(=O)[C@H](C)NC(=O)[C@H](Cc1c[nH]c2ccccc12)NC(=O)[C@H](Cc1cnc[nH]1)NC(C)=O)C(C)C (Ac-HWAVGH-X6)	
2.4	CCCC[C@@H](CC(C)C)NC(=O)[C@H](Cc1c[nH]cn1)NC(=O)CNC(=O)[C@@H](NC(=O)[C@H](C)NC(=O)[C@H](Cc1c[nH]c2ccccc12)NC(=O)[C@H](Cc1c[nH]cn1)NC(C)=O)C(C)C (Ac-HWAVGH-X8)	
1.4	CCCC[C@H](CC(C)C)NC(=O)[C@H](Cc1cnc[nH]1)NC(=O)CNC(=O)[C@@H](NC(=O)[C@H](C)NC(=O)[C@H](Cc1c[nH]c2ccccc12)NC(=O)[C@H](Cc1cnc[nH]1)NC(C)=O)C(C)C (Ac-HWAVGH-X12)	
1.2	CC(=O)N[C@@H](Cc1c[nH]cn1)C(=O)N[C@@H](Cc1c[nH]c2ccccc12)C(=O)N[C@@H](C)C(=O)N[C@H](C(=O)NCC(=O)N[C@@H](Cc1c[nH]cn1)C(=O)NC(CC(C)C)CC(C)C)C(C)C (Ac-HWAVGH-{NHCH(iBu)2})	
